Experimental data reported in paper PMC9677924 (International Journal of Nanomedicine, 2022).
Values after ≈ are worked out from the molar mass of the structure shown.

How the values were obtained:
MCF-7/HER2 cells = assay: In vitro cytotoxicity, MTT assay; type: cell-based; conditions: Homo sapiens, MCF7, 48 h, read-out: IC50 (ng/mL) Free Drug
Summary of the method: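 MCF-7/HER2 cells grown in DMEM/F12 with 10% FBS and 1% penicillin/streptomycin/amphotericin B at 37 °C, 5% CO2. Seeded at 1×10^4 cells/well for 24 h, then exposed to test compounds (free or nanocarrier forms) at 1~500 ng/mL. Methods give a 48 h exposure; the figure legend gives 72 h. Then 0.5 mg/mL MTT for 3 h, formazan dissolved in DMSO, absorbance read at 550 nm.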

Biosafety examination = type: in vivo, nude mice; conditions: after the Q3D×4 regimen
Summary of the method: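 Organs and tumors came from the MCF-7/HER2 xenograft nude-mouse study (IV dosing every 3 days ×4). Tail morphology was examined on day 24. On day 28 after administration, tissues were fixed in 4% paraformaldehyde. Heart, liver, spleen, lungs and kidneys were H&E-stained and scored for inflammatory cell infiltration.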

[1] = In vivo pharmacokinetic studies; design: species or system Sprague-Dawley rats
[2] = In vivo biodistribution studies in MCF-7/HER2 tumor-bearing mice; design: species or system nude mice; conditions: 8 h after administration; liver and kidneys
[3] = In vitro release of docetaxel and pictilisib; type: physicochemical; conditions: after 12 h
MCF-7/HER2 tumors = assay: In vivo tumor inhibition studies; design: species or system nude mice; conditions: day 24, compared with the PBS group; IV Q3D×4
Summary of the method: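 Female nude mice (7 weeks) injected s.c. in the right thigh with 1×10^6 MCF-7/HER2 cells, plus 20 μg estradiol valerate in sesame oil s.c. in the neck. At ~100 mm3, mice were randomized to 10 groups (n=4, saline control). They received IV tail-vein doses equivalent to 5 mg/kg taxane and/or 2.5 mg/kg PI3K inhibitor every 3 days ×4. Volume (L×W²/2) and body weight were recorded every 3 days. Tumors were excised and weighed on day 24.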

[4] = cited from earlier work
[5] = cited from earlier work; remark: listed apart in the source
[6] = female, Sprague-Dawley, rat, plasma, iv, 5 mg/kg
[7] = female, Sprague-Dawley, rat, plasma, iv, 2.5 mg/kg

Row | Structure (SMILES) | IC50 (MCF-7/HER2 cells) [ng/mL] | liver, H&E staining (inflammatory cell infiltration) (Biosafety examination) | AUC(0-inf) [1, 6] [ng·h/mL] | AUC(0-t) [1, 6] [ng·h/mL] | Vd [1, 6] [L/kg] | clearance [1, 6] [mL/min/kg] | half-life [1, 6] [h] | Relative bioavailability (%) of DTX ([1]; relative to Free DTX, IV 5 mg/kg BW DTX, rats) [%] | accumulation of DTX in major organs [2] | precipitation in the dialysis bag [3] | AUC(0-inf) [1, 7] [ng·h/mL] | AUC(0-t) [1, 7] [ng·h/mL] | Vd [1, 7] [L/kg] | half-life [1, 7] [h] | C0 (μg/mL) of PIC ([1]; pictilisib in plasma, IV 2.5 mg/kg BW PIC, rats, n=3, listed as Free PIC, 2.5 mg/kg) [µg/mL] | tumor weights / tumor inhibition (MCF-7/HER2 tumors) | log P [4] | pKa [5]
1 | CC(=O)O[C@@]12CO[C@@H]1C[C@H](O)[C@@]1(C)C(=O)[C@H](O)C3=C(C)[C@@H](OC(=O)[C@H](O)[C@@H](NC(=O)OC(C)(C)C)c4ccccc4)C[C@@](O)([C@@H](OC(=O)c4ccccc4)[C@H]21)C3(C)C [DTX, docetaxel] | 12.5 ± 2.69 (≈ 0.0155 µM) | slight liver damage | 524 ± 37 | 487 ± 37 | 73.4 ± 5.22 | 160 | 5.32 ± 0.24 | 100 | higher accumulation in the liver and kidneys | – | – | – | – | – | – | – | – | –
2 | CS(=O)(=O)N1CCN(Cc2cc3nc(-c4cccc5[nH]ncc45)nc(N4CCOCC4)c3s2)CC1 [PIC, pictilisib] | 86.8 ± 17.6 (≈ 0.169 µM) | – | – | – | – | – | – | – | – | precipitation in the free PIC group was observed | 536 ± 44 | 530 ± 46 | 19.7 ± 6.27 | 2.92 ± 0.97 | 0.691 ± 0.115 | little antitumor efficacy | 1.96 | 13.19
